Results collected from several papers.
Each line is one published result; the experiments were not run side by side. pEC50, pKd, pKi: −log10 of the molar value.
TEC: Tyrosine-protein kinase Tec (TEC, Homo sapiens, UniProt P42680)
ADORA2B: Adenosine receptor A2b (ADORA2B, Homo sapiens, UniProt P29275)
PBRM1 bromodomain: Protein polybromo-1, bromodomain (PBRM1, Homo sapiens, UniProt Q86U86)
Melanocortin receptor 3: Melanocortin receptor 3 (Mus musculus, UniProt P33033)

SMILES | target | assay | setting | endpoint | value
N[C@@H](CCC(=O)O)C(=O)O | Metabotropic glutamate receptor 8 (Grm8, Rattus norvegicus, UniProt P70579) | calcium signal, agonist |  | pEC50 | 6.11
CC#CC(=O)N1CC[C@@H](n2cc(-c3ccc(Oc4c(F)cccc4F)cc3)c3c(N)n[nH]c(=O)c32)C1 | TEC | binding, competition with immobilised ligand |  | pKd | 8.40
CCCCCCN1CCCn2c1nc1c2c(=O)n(C)c(=O)n1C | ADORA2B | ligand displacement, radioligand | cell membranes | pKi | < 5.00
Cc1ncsc1-c1ccc(CNC(=O)[C@@H]2C[C@@H](O)CN2C(=O)[C@@H](NC(=O)C2(F)CC2)C(C)(C)C)c(OCCOc2ccc(CN3CCN(c4cc(-c5ccccc5O)nnc4N)CC3)cc2)c1 | PBRM1 bromodomain | binding, SPR |  | pKd | 6.08
CCCCN1CCC(COC(=O)c2ccc(N)c(OCF)c2)CC1 | Muscarinic acetylcholine receptor M1 (CHRM1, Homo sapiens, UniProt P11229) | cell-free assay, radioligand |  | pKi | < 5.00
CSCC[C@H](NC(=O)[C@@H](NC(=O)[C@@H](N)Cc1ccc(O)cc1)C(C)C)C(=O)NCC(=O)N[C@@H](Cc1c[nH]cn1)C(=O)N[C@@H](Cc1ccccc1)C(=O)N[C@@H](CCCNC(=N)N)C(=O)N[C@@H](Cc1c[nH]c2ccccc12)C(=O)N[C@@H](CC(=O)O)C(=O)O | Melanocortin receptor 3 | reporter gene, agonist |  | pEC50 | 6.10
CC(C)CN1CCCn2c1nc1c2c(=O)n(C)c(=O)n1C | ADORA2B | ligand displacement, radioligand | cell membranes | pKi | < 5.00
CSCC[C@H](NC(=O)[C@@H](NC(=O)[C@@H](N)Cc1ccc(O)cc1)C(C)C)C(=O)NCC(=O)N[C@@H](Cc1c[nH]cn1)C(=O)N[C@@H](Cc1ccccc1)C(=O)N[C@@H](CCCNC(=N)N)C(=O)N[C@@H](Cc1c[nH]c2ccccc12)C(=O)N[C@@H](CC(=O)O)C(=O)N[C@@H](CCCNC(=N)N)C(=O)O | Melanocortin receptor 3 | reporter gene, agonist |  | pEC50 | 7.44
Nc1nc2c(ncn2[C@@H]2O[C@H](COP(=O)(O)OP(=O)(O)O)[C@@H](OP(=O)(O)OP(=O)(O)O)[C@H]2O)c(=O)[nH]1 | speC (Escherichia coli, UniProt P21169) | binding, ITC |  | pKd | 5.80
CCCCCC(C)N1CCCn2c1nc1c2c(=O)n(C)c(=O)n1C (stereo not drawn) | ADORA2B | ligand displacement, radioligand | cell membranes | pKi | < 5.00
Cc1[nH]c2ccccc2c1CCNC(=O)c1ccc(N(C)C)cc1 | Prostaglandin E2 receptor EP2 subtype (PTGER2, Homo sapiens, UniProt P43116) | cAMP, antagonist, TR-FRET |  | Kb | ~0.01 µM
Cc1ncsc1-c1ccc(CNC(=O)[C@@H]2C[C@@H](O)CN2C(=O)[C@@H](NC(=O)C2(F)CC2)C(C)(C)C)c(OCCOCCOCCN2CCN(c3cc(-c4ccccc4O)nnc3N)CC2)c1 | PBRM1 bromodomain | binding, SPR |  | pKd | 5.57
CC(=O)N[C@H](C(=O)N1C[C@H](O)C[C@H]1C(=O)NCc1ccc(-c2scnc2C)cc1)C(C)(C)SCCCCCCNC(=O)C[C@@H]1N=C(c2ccc(Cl)cc2)c2c(sc(C)c2C)-n2c(C)nnc21 | Bromodomain-containing protein 2, BD1 (BRD2, Homo sapiens, UniProt P25440) | binding, ITC |  | pKd | 6.95
C#CCN1CCCn2c1nc1c2c(=O)n(C)c(=O)n1C | ADORA2B | ligand displacement, radioligand | cell membranes | pKi | < 5.00
CSCC[C@H](N)C(=O)NCC(=O)N[C@@H](Cc1c[nH]cn1)C(=O)N[C@@H](Cc1ccccc1)C(=O)N[C@@H](CCCNC(=N)N)C(=O)N[C@@H](Cc1c[nH]c2ccccc12)C(=O)N[C@@H](CC(=O)O)C(=O)N[C@@H](CCCNC(=N)N)C(=O)N[C@@H](Cc1ccccc1)C(=O)NCC(=O)O | Melanocortin receptor 3 | reporter gene, agonist |  | pEC50 | 6.59
Cc1cc2nc3c(=O)[nH]c(=O)nc-3n(C[C@H](O)[C@H](O)[C@H](O)COP(=O)(O)OP(=O)(O)OC[C@H]3O[C@@H](n4cnc5c(N)ncnc54)[C@H](O)[C@@H]3O)c2cc1C | Muscleblind-like protein 1 (Homo sapiens, UniProt Q9NR56) | binding | lysate | pKd | 7.64
N=C(N)NCCC[C@H](NC(=O)[C@@H](N)CC(=O)O)C(=O)N[C@@H](Cc1ccccc1)C(=O)O | Melanocortin receptor 3 | reporter gene, agonist |  | pEC50 | < 4.00
CCNC(=O)[C@H]1O[C@@H](n2cnc3c(N)nc(NN=CC4CCC=CO4)nc32)[C@H](O)[C@@H]1O (stereo partly drawn) | ADORA2B | GTPγS binding, agonist | cell membranes | pEC50 | 4.76
COc1cc(Nc2ncc3c(n2)-c2ccc(Cl)cc2C(c2c(F)cccc2OC)=NC3)ccc1C(=O)O | TEC | binding | lysate | pKd | 5.01
N=C(N)NCCC[C@H](NC(=O)[C@H](CC(=O)O)NC(=O)[C@H](Cc1c[nH]c2ccccc12)NC(=O)[C@H](CCCNC(=N)N)NC(=O)[C@H](Cc1ccccc1)NC(=O)[C@@H](N)Cc1c[nH]cn1)C(=O)N[C@@H](Cc1ccccc1)C(=O)O | Melanocortin receptor 3 | reporter gene, agonist |  | pEC50 | 5.18
COCCOc1ccc(N2CCN(CCn3ncc4c3nc(N)n3nc(-c5ccco5)nc43)CC2)cc1 | ADORA2B | ligand displacement, radioligand | cell membranes | pKi | < 6.00
N=C(N)NCCC[C@H](NC(=O)[C@@H](N)CC(=O)O)C(=O)N[C@@H](Cc1ccccc1)C(=O)NCC(=O)O | Melanocortin receptor 3 | reporter gene, agonist |  | pEC50 | < 4.00
CNC(=O)COc1cc2cc(Nc3nc(N4CCC(C(=O)NCCCCCCCNC(=O)C[C@@H]5N=C(c6ccc(Cl)cc6)c6c(sc(C)c6C)-n6c(C)nnc65)CC4)ncc3Cl)cc(OC)c2n(C)c1=O | B-cell lymphoma 6 protein (BCL6, Homo sapiens, UniProt P41182, C67R/C84N/C8Q) | binding, ITC |  | pKd | < 3.00
N=C(N)NCCC[C@H](N)C(=O)N[C@@H](Cc1ccccc1)C(=O)NCC(=O)O | Melanocortin receptor 3 | reporter gene, agonist |  | pEC50 | < 4.00
C=CN1CCCn2c1nc1c2c(=O)n(C)c(=O)n1C | ADORA2B | ligand displacement, radioligand | cell membranes | pKi | < 5.00
N=C(N)NCCC[C@H](NC(=O)[C@H](CC(=O)O)NC(=O)[C@@H](N)Cc1c[nH]c2ccccc12)C(=O)N[C@@H](Cc1ccccc1)C(=O)NCC(=O)O | Melanocortin receptor 3 | reporter gene, agonist |  | pEC50 | < 4.00
CCCCN1CCCn2c1nc1c2c(=O)n(CCC)c(=O)n1CCC | ADORA2B | ligand displacement, radioligand | cell membranes | pKi | 5.88
